Data from ChEMBL document CHEMBL4316595, “Synthesis and structure-activity relationship studies of parthenolide derivatives as potential anti-triple negative breast cancer agents” (Eur J Med Chem, 2019).
pIC50: −log10 of the molar value. Values belong to the compound of their own block, whether it stands above or below them. Calls of active or inactive are those of the source. The rule behind the calls is not given here.

What was measured:
4T1 [1] = test: Antiproliferative activity against mouse 4T1 cells measured after 72 hrs by MTT assay; assay type: functional, cell-based; settings: 4T1, 72 h
Procedure, shortened: (§1)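 MTT antiproliferation assay on human breast cancer lines MDA-MB-231, SUM-159, MCF-7 and Bcap-37 and on mouse 4T1 breast cancer cells. IC50 values were taken from the MTT read-out. Adriamycin served as the positive control.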

SUM-159-PT [2] = test: Antiproliferative activity against human SUM159 cells measured after 72 hrs by MTT assay; assay type: functional, cell-based; procedure, shortened: as §1
MDA-MB-231 [3] = test: Antiproliferative activity against human MDA-MB-231 cells measured after 72 hrs by MTT assay; assay type: functional, cell-based; settings: MDA-MB-231, 72 h; procedure, shortened: as §1
MCF7 [4] = test: Antiproliferative activity against human MCF7 cells measured after 72 hrs by MTT assay; assay type: functional, cell-based; settings: MCF7, 72 h; procedure, shortened: as §1
Bcap37 [5] = test: Antiproliferative activity against human Bcap37 cells measured after 72 hrs by MTT assay; assay type: functional, cell-based; settings: Bcap37, 72 h; procedure, shortened: as §1
MDA-MB-231 [6] = test: Potency index, ratio of parthenolide IC50 to test compound IC50 for human MDA-MB-231 cells; assay type: functional
SUM-159-PT [7] = test: Induction of apoptosis in human SUM159 cells assessed as viable cells at 0.5 uM measured after 48 hrs by Annexin-V APC/propidium iodide staining based flow cytometry (reference value: 95.9%); assay type: functional; settings: read-out: Activity
Procedure, shortened: (§2)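 SUM-159 cells were exposed at 0, 0.2 and 0.5 µM, then stained with annexin V/PI and analysed by flow cytometry. Early apoptosis was annexin V+/PI−, late apoptosis annexin V+/PI+, and total apoptosis was the sum of the two.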

SUM-159-PT [8] = test: Induction of apoptosis in human SUM159 cells assessed as late apoptotic cells at 0.5 uM measured after 48 hrs by Annexin-V APC/propidium iodide staining based flow cytometry (reference value: 1.45%); assay type: functional; procedure, shortened: as §2
SUM-159-PT [9] = test: Induction of apoptosis in human SUM159 cells assessed as necrotic cells at 0.5 uM measured after 48 hrs by Annexin-V APC/propidium iodide staining based flow cytometry (reference value: 0.152%); assay type: functional; procedure, shortened: as §2
SUM-159-PT [10] = test: Induction of apoptosis in human SUM159 cells assessed as early apoptotic cells at 0.5 uM measured after 48 hrs by Annexin-V APC/propidium iodide staining based flow cytometry (reference value: 2.5%); assay type: functional; procedure, shortened: as §2
MDA-MB-231 [11] = test: Antiproliferative activity against human MDA-MB-231 cells co-treated with melampomagnolide B at 1:1 molar ratio measured after 72 hrs by MTT assay; settings: MDA-MB-231, 72 h
SUM-159-PT [12] = test: Cell cycle arrest in human SUM159 cells assessed as down regulation of CHK2 expression at 0.1 to 0.2 uM measured after 48 hrs by Western blot analysis; assay type: functional, cell-based
SUM-159-PT [13] = test: Cell cycle arrest in human SUM159 cells assessed as down regulation of CHK1 expression at 0.1 to 0.2 uM measured after 48 hrs by Western blot analysis; assay type: functional, cell-based
SUM-159-PT [14] = test: Induction of apoptosis in human SUM159 cells assessed as increase in Bax expression measured after 48 hrs by Western blot analysis; assay type: functional, cell-based
SUM-159-PT [15] = test: Cell cycle arrest in human SUM159 cells assessed as decrease in S-phase accumulation measured after 48 hrs by propidium iodide staining based flow cytometry
SUM-159-PT [16] = test: Induction of apoptosis in human SUM159 cells assessed as increase in cleaved caspase-9 measured after 48 hrs by Western blot analysis; assay type: functional, cell-based
SUM-159-PT [17] = test: Induction of apoptosis in human SUM159 cells assessed as viable cells at 0.2 uM measured after 48 hrs by Annexin-V APC/propidium iodide staining based flow cytometry (reference value: 95.9%); assay type: functional; settings: read-out: Activity; procedure, shortened: as §2
NIH3T3 = test: Cytotoxicity against mouse 3T3 cells measured after 72 hrs by MTT assay; assay type: cell-based; settings: NIH3T3, 72 h
Procedure, shortened: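 Cytotoxicity was measured by MTT on normal 3T3 mouse embryonic fibroblasts, with IC50 from the MTT read-out.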

SUM-159-PT [18] = test: Induction of apoptosis in human SUM159 cells assessed as increase in cytochrome-C release measured after 48 hrs by Western blot analysis; assay type: functional, cell-based
Bcap37 [19] = test: Potency index, ratio of parthenolide IC50 to test compound IC50 for human Bcap37 cells; assay type: functional
SUM-159-PT [20] = test: Induction of apoptosis in human SUM159 cells assessed as late apoptotic cells at 0.2 uM measured after 48 hrs by Annexin-V APC/propidium iodide staining based flow cytometry (reference value: 1.45%); assay type: functional; procedure, shortened: as §2
MCF7 [21] = test: Potency index, ratio of parthenolide IC50 to test compound IC50 for human MCF7 cells; assay type: functional
[22] = target: T1, Serine/threonine-protein kinase Chk1 (Homo sapiens) (UniProt O14757); test: Inhibition of Chk1 phosphorylation in human SUM159 cells at 0.1 to 0.2 uM measured after 48 hrs by Western blot analysis; assay type: cell-based
T1 sequence (whole entry): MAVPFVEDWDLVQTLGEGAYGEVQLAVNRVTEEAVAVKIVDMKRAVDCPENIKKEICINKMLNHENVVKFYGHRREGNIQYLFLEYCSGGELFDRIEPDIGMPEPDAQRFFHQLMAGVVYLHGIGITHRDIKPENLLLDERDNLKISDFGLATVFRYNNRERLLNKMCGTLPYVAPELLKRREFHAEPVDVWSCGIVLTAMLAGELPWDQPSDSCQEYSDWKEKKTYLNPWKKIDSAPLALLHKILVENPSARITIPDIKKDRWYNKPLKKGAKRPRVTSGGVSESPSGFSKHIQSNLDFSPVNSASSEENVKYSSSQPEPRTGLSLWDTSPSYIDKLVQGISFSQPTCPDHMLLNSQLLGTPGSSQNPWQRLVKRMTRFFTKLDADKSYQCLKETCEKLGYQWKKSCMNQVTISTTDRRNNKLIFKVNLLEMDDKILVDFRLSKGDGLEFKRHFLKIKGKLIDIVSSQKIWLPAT

[23] = Therapeutic index, ratio of IC50 for mouse 3T3 cells to IC50 for mouse 4T1 cells; assay type: toxicity; settings: 3T3 cells and 4T1 cells, read-out: Ratio IC50
[24] = target: Serine/threonine-protein kinase Chk2 (Homo sapiens) (UniProt O96017); test: Inhibition of Chk2 phosphorylation in human SUM159 cells at 0.1 to 0.2 uM measured after 48 hrs by Western blot analysis; assay type: cell-based
Serine/threonine-protein kinase Chk2 (Homo sapiens), sequence (O96017 whole entry): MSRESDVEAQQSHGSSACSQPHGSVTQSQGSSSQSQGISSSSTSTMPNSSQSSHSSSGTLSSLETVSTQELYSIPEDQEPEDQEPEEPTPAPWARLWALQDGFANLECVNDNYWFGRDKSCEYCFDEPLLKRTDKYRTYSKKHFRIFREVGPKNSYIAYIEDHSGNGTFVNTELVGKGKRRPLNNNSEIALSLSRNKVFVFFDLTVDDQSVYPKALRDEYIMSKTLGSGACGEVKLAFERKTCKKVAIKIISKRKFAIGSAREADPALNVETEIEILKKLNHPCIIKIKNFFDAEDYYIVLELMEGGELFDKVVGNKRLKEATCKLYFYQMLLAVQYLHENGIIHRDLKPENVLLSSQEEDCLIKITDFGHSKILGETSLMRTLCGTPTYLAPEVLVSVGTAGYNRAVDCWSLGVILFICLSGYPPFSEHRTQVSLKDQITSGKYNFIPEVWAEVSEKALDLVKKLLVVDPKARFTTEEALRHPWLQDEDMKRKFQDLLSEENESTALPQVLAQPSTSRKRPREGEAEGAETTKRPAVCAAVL

SUM-159-PT [25] = test: Cell cycle arrest in human SUM159 cells assessed as up regulation of P27 expression at 0.1 to 0.2 uM measured after 48 hrs by Western blot analysis; assay type: functional, cell-based
[26] = target: Cyclin-dependent kinase 1 (Homo sapiens) (UniProt P06493); test: Inhibition of CDC2 phosphorylation in human SUM159 cells at 0.1 to 0.2 uM measured after 48 hrs by Western blot analysis; assay type: cell-based
Cyclin-dependent kinase 1 (Homo sapiens), sequence (P06493 whole entry, looked up): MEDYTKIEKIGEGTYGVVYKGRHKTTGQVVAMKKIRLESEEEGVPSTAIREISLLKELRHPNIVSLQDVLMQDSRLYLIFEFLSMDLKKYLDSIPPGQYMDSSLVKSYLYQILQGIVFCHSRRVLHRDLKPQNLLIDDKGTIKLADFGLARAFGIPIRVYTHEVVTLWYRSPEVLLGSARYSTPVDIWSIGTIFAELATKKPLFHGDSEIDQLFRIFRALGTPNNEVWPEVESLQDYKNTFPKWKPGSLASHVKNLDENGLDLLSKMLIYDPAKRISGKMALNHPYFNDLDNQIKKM

SUM-159-PT [27] = test: Induction of apoptosis in human SUM159 cells assessed as increase in Bim expression measured after 48 hrs by Western blot analysis; assay type: functional, cell-based
SUM-159-PT [28] = test: Induction of apoptosis in human SUM159 cells assessed as early apoptotic cells at 0.2 uM measured after 48 hrs by Annexin-V APC/propidium iodide staining based flow cytometry (reference value: 2.5%); assay type: functional; procedure, shortened: as §2
SUM-159-PT [29] = test: Potency index, ratio of parthenolide IC50 to test compound IC50 for human SUM159 cells; assay type: functional
SUM-159-PT [30] = test: Cell cycle arrest in human SUM159 cells assessed as decrease in G2/M-phase accumulation at […] measured after 48 hrs by propidium iodide staining based flow cytometry; assay type: functional
Procedure, shortened: (§3)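 SUM-159 cells were treated for 48 h. Cell cycle distribution (G1, S, G2/M) was measured by flow cytometry and compared with an untreated control group.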

SUM-159-PT [31] = test: Cell cycle arrest in human SUM159 cells assessed as increase in G1-phase accumulation at […] measured after 48 hrs by propidium iodide staining based flow cytometry; assay type: functional; procedure, shortened: as §3
4T1 [32] = test: Potency index, ratio of parthenolide IC50 to test compound IC50 for mouse 4T1 cells; assay type: functional
SUM-159-PT [33] = test: Induction of apoptosis in human SUM159 cells assessed as necrotic cells at 0.2 uM measured after 48 hrs by Annexin-V APC/propidium iodide staining based flow cytometry (reference value: 0.152%); assay type: functional; procedure, shortened: as §2

pIC50 (4T1 [1]): 6.20 | pIC50 (MDA-MB-231 [3]): 6.02 | pIC50 (MCF7 [4]): 5.86
SMILES: C=C1C(=O)O[C@H]2[C@H]1CC/C(COC(=O)/C=C/c1cc(OC)c(OC)c(OC)c1)=C\CC[C@@]1(C)O[C@@H]21
pIC50 (SUM-159-PT [2]): 6.07 | pIC50 (Bcap37 [5]): 5.71

pIC50 (MDA-MB-231 [3]): 5.87
SMILES: C=C1C(=O)O[C@H]2[C@H]1CC/C(COC(=O)/C=C/c1ccccc1)=C\CC[C@@]1(C)O[C@@H]21
Ratio IC50 (MDA-MB-231 [6]): 2

pIC50 (4T1 [1]): 6.28 | pIC50 (MDA-MB-231 [3]): 6.34 | pIC50 (MCF7 [4]): 6.38
SMILES: C=C1C(=O)O[C@H]2[C@H]1CC/C(COC(=O)/C=C/c1ccccc1OC)=C\CC[C@@]1(C)O[C@@H]21
pIC50 (SUM-159-PT [2]): 6.46 | pIC50 (Bcap37 [5]): 6.17

pIC50 (4T1 [1]): 5.39 | pIC50 (MDA-MB-231 [3]): 5.46 | pIC50 (MCF7 [4]): 5.57
SMILES: C=C1C(=O)O[C@@H]2C3O[C@]3(C)CC/C=C(\C)CC[C@@H]12 (some centres undefined)
viability at 0.5 µM (SUM-159-PT [7]): 96.4% | pIC50 (SUM-159-PT [2]): 5.51 | Activity (SUM-159-PT [8]): 1.1% | Activity (SUM-159-PT [9]): 0.049% | Activity (SUM-159-PT [10]): 2.49% | pIC50 (Bcap37 [5]): 5.33

pIC50 (MDA-MB-231 [3]): < 4.30 | pIC50 (MDA-MB-231 [11]): 5.41
SMILES: COc1cccc(OC)c1/C=C/C(=O)O

pIC50 (4T1 [1]): 5.94 | pIC50 (MDA-MB-231 [3]): 6.13 | pIC50 (MCF7 [4]): 5.70
SMILES: C=C1C(=O)O[C@H]2[C@H]1CC/C(COC(=O)/C=C/c1ccccc1C(F)(F)F)=C\CC[C@@]1(C)O[C@@H]21
pIC50 (SUM-159-PT [2]): 6.07 | pIC50 (Bcap37 [5]): 5.72

pIC50 (4T1 [1]): 6.47 | pIC50 (MDA-MB-231 [3]): 6.59 | pIC50 (MCF7 [4]): 6.59
SMILES: C=C1C(=O)O[C@H]2[C@H]1CC/C(COC(=O)/C=C/c1cc(OC)ccc1OC)=C\CC[C@@]1(C)O[C@@H]21
pIC50 (SUM-159-PT [2]): 6.59 | Ratio IC50 (MDA-MB-231 [6]): 14 | pIC50 (Bcap37 [5]): 6.26

pIC50 (4T1 [1]): 5.85 | pIC50 (MDA-MB-231 [3]): 6.26 | pIC50 (MCF7 [4]): 6.05
SMILES: C=C1C(=O)O[C@H]2[C@H]1CC/C(COC(=O)/C=C/c1ccc(OC)cc1OC)=C\CC[C@@]1(C)O[C@@H]21
pIC50 (SUM-159-PT [2]): 6.10 | pIC50 (Bcap37 [5]): 5.94

pIC50 (4T1 [1]): 6.66 | inhibition [22]: Active | inhibition [24]: Active | pIC50 (MDA-MB-231 [3]): 6.60 | inhibition [26]: Active | pIC50 (MCF7 [4]): 6.64
SMILES: C=C1C(=O)O[C@H]2[C@H]1CC/C(COC(=O)/C=C/c1c(OC)cccc1OC)=C\CC[C@@]1(C)O[C@@H]21
Activity (SUM-159-PT [12]): Active | Activity (SUM-159-PT [13]): Active | Activity (SUM-159-PT [14]): Active | Activity (SUM-159-PT [15]): Active | viability at 0.5 µM (SUM-159-PT [7]): 61.3% | Activity (SUM-159-PT [16]): Active | viability at 0.2 µM (SUM-159-PT [17]): 96.3% | pIC50 (NIH3T3): 5.09 | Activity (SUM-159-PT [18]): Active | Ratio IC50 (Bcap37 [19]): 11.6 - 18.6 | Activity (SUM-159-PT [20]): 0.79% | Ratio IC50 (MCF7 [21]): 11.6 - 18.6 | pIC50 (SUM-159-PT [2]): 6.70 | selectivity ratio [23]: 36.9 | Activity (SUM-159-PT [8]): 6.07% | Activity (SUM-159-PT [25]): Active | Activity (SUM-159-PT [27]): Active | Activity (SUM-159-PT [28]): 2.93% | Activity (SUM-159-PT [9]): 2.04% | Ratio IC50 (SUM-159-PT [29]): 11.6 - 18.6 | Ratio IC50 (MDA-MB-231 [6]): 14 | Activity (SUM-159-PT [30]): Active | Activity (SUM-159-PT [10]): 30.5% | pIC50 (Bcap37 [5]): 6.57 | Activity (SUM-159-PT [31]): Active | Ratio IC50 (4T1 [32]): 11.6 - 18.6 | Activity (SUM-159-PT [33]): 0.029%

pIC50 (MDA-MB-231 [3]): 5.99
SMILES: C=C1C(=O)O[C@H]2[C@H]1CC/C(COC(=O)/C=C/c1cc(OC)c(OC)cc1OC)=C\CC[C@@]1(C)O[C@@H]21

pIC50 (MDA-MB-231 [3]): 5.94
SMILES: C=C1C(=O)O[C@H]2[C@H]1CC/C(COC(=O)/C=C/c1ccc(OC(C)=O)cc1)=C\CC[C@@]1(C)O[C@@H]21
